What was measured:
Bacillus cereus [1] = assay: Compound was tested for the inhibition of Phosphoinositide specific phospholipase C (PI-PLC) in the presence of buffer at concentration of 40.0 mM; set-up: scale not given: the % may be the effect or the level left
Procedure, shortened: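 Recombinant B. cereus PI-PLC, final 5 nM, with 0.25 mM NPIP (D-enantiomer) in 100 mM HEPES, 1 mM EDTA, pH 7, no PEG-600, 25 °C. Inhibitor added a few minutes before substrate and enzyme. Activity normalized to uninhibited control; mean of at least two separate experiments.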

[2] = Inhibition of Phosphoinositide specific phospholipase C (PI-PLC) from Bacillus cereus on the internal face of the cell membrane.
Procedure, shortened: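 Single-phase aqueous assay: recombinant B. cereus PI-PLC, final 5 nM, with 0.25 mM NPIP in 100 mM HEPES, 1 mM EDTA, pH 7, 0.008% PEG-8000, 25 °C. Inhibitor kept at least tenfold below cmc and added before substrate and enzyme. Initial rates at 399 nm over 4 min. IC50 is the mean of two experiments. Ki came from varying NPIP 0.1-0.5 mM at two inhibitor levels, fitted to competitive inhibition.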

Bacillus cereus [3] = assay: Compound was tested for the inhibition of Phosphatidylinositol-Specific Phospholipase C (PI-PLC) in the presence of PEG-600 at concentration of 40.0 mM; set-up: scale not given: the % may be the effect or the level left
Procedure, shortened: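 Recombinant B. cereus PI-PLC (E. coli periplasmic prep), final 5 nM, with 0.25 mM NPIP (D-enantiomer) in 90% crystallization precipitant solution (33% PEG-600, 0.16 M trisodium citrate-HCl pH 7.35, 46 mM HEPES pH 7), 25 °C. Inhibitor preincubated a few minutes before substrate and enzyme. p-Nitrophenolate followed at 399 nm for 4 min; activity normalized to uninhibited control.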

Row | IC50 [2] [µM] | SMILES | further results
1 | 10000 | O[C@H]1[C@H](O)[C@@H](O)[C@H](O)[C@@H](O)[C@H]1O [INOSITOL] | Activity (Bacillus cereus [1]): 18%; Activity (Bacillus cereus [3]; 40.0 mM): 22%
2 | 56 | O=P(O)(O)OC1C(O)C(O)C(O)C(O)C1O (stereo in doubt; form 2) | –
3 | 45 | CCCCCCOCC(CC(F)(F)P(=O)(O)O)OCCCCCC (stereo not drawn) | –
4 | 135000 | O=P1(O)OC2C(O)C(O)C(O)C(O)C2O1 (stereo not drawn) | –
5 | 23 | CCCCCCOCC(CCP(=O)(O)OC)OCCCCCC (stereo not drawn) | –
6 | – | O=P(O)(O)OC1C(O)C(O)C(O)C(O)C1O (stereo in doubt; form 1) [listing 1 of 2 here] | Activity (Bacillus cereus [1]): 69%; Activity (Bacillus cereus [3]; 16.0 mM, in the assay text read “16.0 mM” for “40.0 mM”): 56%
7 | 12 | CCCCCCCCOCC(COP(=O)(O)OC)OCCCCCCCC (stereo not drawn) | Activity (Bacillus cereus [1]): 14%; Activity (Bacillus cereus [3]; 0.17 mM, in the assay text read “0.17 mM” for “40.0 mM”): 102%
8 | 133 | O=C1C(O)C(O)C(O)C(O)C1O (stereo in doubt) | –
9 | > 50000 | O[C@@H]1[C@H](O)[C@@H](O)[C@@H](O)[C@@]2(CO2)[C@@H]1O | –
10 | 53 | CCCCCCOCC(COP(=O)(O)OC)OCCCCCC (stereo not drawn) | –
11 | 55 | CCCCCCOCC(COP(=O)(O)O)OCCCCCC (stereo not drawn) | –
12 | 18 | CCCCCCOCC(CCP(=O)(O)OC1C(O)C(O)C(O)C(O)C1O)OCCCCCC (stereo not drawn) | Activity (Bacillus cereus [1]): 25%; Activity (Bacillus cereus [3]; 0.25 mM, in the assay text read “0.25 mM” for “40.0 mM”): 100%
13 | 187 | CCCCCC(=O)OCC(COP(=O)(O)O)OC(=O)CCCCC (stereo not drawn) | –
14 | 3 | O=C1C(O)C(O)C(O)C(O)C1O (racemic) | –
15 | 410000 | O[C@H]1[C@H](O)[C@@H](O)[C@H](O)[C@@H](O)[C@@H]1O [SCYLLITOL] | –
16 | 43 | O=P(O)(O)OC1C(O)C(O)C(O)C(O)C1O (stereo in doubt; form 1) [listing 2 of 2 here] | –
17 | 34 | CCCCCCOCC(CC(F)(F)P(=O)(O)OC1C(O)C(O)C(O)C(O)C1O)OCCCCCC (stereo not drawn) | –
18 | 235 | CCCCCOCC(COP(=O)(O)OC)OCCCCC (stereo not drawn) | –
19 | 60 | CCCCCCOCC(CCP(=O)(O)O)OCCCCCC (stereo not drawn) | –
20 | 2000 | O[C@H]1[C@@H](O)[C@@H](O)[C@@H](O)[C@@H](O)[C@@H]1O | –
21 | 118 | CCCCCC(=O)OCC(COP(=O)(O)OC)OC(=O)CCCCC (stereo not drawn) | –

Reference: ChEMBL document CHEMBL1129377, “Synthesis, structure-activity relationships, and the effect of polyethylene glycol on inhibitors of phosphatidylinositol-specific phospholipase C from Bacillus cereus” (J Med Chem, 1996)
